Measurements collected from several papers.
Converted amounts (≈) assume the structure as drawn.

| Compound | tested on | test | system | conditions | endpoint | value |
| --- | --- | --- | --- | --- | --- | --- |
| N.N.[Cl][Pt][Cl] | HaCaT | cell growth or viability, MTT | – | 48 h | IC50 | 14.2 µM |
| COc1ccc(-c2[nH]c3c(C)c(C)ccc3c2C(=O)c2cc(OC)c(OC)c(OC)c2)cc1O | – | tubulin polymerisation, inhibitor, absorbance | – | – | IC50 | > 20 µM |
| Oc1c(Br)cc(Br)cc1-c1[nH]c(Br)c(Br)c1Br | Bacillus subtilis | microbial growth | ATCC6051 | – | MIC | 0.01 µM |
| OC(Cn1cncn1)(Cn1cncn1)c1ccc(F)cc1F | Nakaseomyces glabratus | microbial growth, broth dilution | ATCC2001 | – | MIC | 2 µg/mL |
| O=C/C=C/c1ccccc1 | Cryptococcus neoformans | microbial killing, broth dilution | – | clinical isolate | MFC | 200 µg/mL (≈ 1510 µM) |
| Oc1c(Cl)cc(Cl)cc1-c1[nH]c(Cl)c(Cl)c1Cl | Bacillus subtilis | microbial growth | ATCC6051 | – | MIC | 0.04 µM |
| CC[C@@]1(O)C(=O)OCc2c1cc1n(c2=O)Cc2cc3ccccc3nc2-1 | LS174T | cell growth or viability, MTT | – | 48 h | IC50 | 31.6 µM |
| COc1ccc(-c2[nH]c3c(OC)c(OC)c(OC)cc3c2C(=O)c2cc(OC)c(OC)c(OC)c2)cc1O | – | tubulin polymerisation, inhibitor, absorbance | – | – | IC50 | > 20 µM |
